Experimental findings from PMC1389615 (The Journal of General Physiology, 2004) are described below.

Common to all, as to assay: inside-out patch clamp, block of cGMP-activated current, Hill fit
What all share (type): cell-based
A general note: In patch-clamp work, channel activity is measured electrically.

Assay [1] addresses T1, CNGA1 (Bos taurus, UniProt Q00194, R342D).
T1 sequence (Q00194 1-690 R342D): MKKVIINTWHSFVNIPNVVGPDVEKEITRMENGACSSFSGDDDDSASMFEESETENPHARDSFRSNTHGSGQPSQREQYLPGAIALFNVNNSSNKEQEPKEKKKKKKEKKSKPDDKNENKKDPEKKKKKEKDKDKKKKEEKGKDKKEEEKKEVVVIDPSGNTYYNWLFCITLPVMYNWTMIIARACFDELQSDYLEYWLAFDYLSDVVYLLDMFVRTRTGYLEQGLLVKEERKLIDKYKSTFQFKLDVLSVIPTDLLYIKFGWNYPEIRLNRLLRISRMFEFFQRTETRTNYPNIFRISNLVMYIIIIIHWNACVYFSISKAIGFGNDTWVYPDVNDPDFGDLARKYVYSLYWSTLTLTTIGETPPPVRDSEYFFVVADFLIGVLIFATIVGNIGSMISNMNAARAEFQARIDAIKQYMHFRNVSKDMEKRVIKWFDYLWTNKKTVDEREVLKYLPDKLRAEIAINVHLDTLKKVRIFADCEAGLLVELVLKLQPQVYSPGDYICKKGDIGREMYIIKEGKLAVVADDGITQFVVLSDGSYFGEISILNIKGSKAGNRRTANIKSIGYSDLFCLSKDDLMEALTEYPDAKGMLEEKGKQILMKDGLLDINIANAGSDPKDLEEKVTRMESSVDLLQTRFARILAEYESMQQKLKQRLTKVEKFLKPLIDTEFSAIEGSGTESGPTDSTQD

The target of a further assay is T2, CNGA2 (Rattus norvegicus, UniProt Q00195).
T2 sequence (Q00195 1-664): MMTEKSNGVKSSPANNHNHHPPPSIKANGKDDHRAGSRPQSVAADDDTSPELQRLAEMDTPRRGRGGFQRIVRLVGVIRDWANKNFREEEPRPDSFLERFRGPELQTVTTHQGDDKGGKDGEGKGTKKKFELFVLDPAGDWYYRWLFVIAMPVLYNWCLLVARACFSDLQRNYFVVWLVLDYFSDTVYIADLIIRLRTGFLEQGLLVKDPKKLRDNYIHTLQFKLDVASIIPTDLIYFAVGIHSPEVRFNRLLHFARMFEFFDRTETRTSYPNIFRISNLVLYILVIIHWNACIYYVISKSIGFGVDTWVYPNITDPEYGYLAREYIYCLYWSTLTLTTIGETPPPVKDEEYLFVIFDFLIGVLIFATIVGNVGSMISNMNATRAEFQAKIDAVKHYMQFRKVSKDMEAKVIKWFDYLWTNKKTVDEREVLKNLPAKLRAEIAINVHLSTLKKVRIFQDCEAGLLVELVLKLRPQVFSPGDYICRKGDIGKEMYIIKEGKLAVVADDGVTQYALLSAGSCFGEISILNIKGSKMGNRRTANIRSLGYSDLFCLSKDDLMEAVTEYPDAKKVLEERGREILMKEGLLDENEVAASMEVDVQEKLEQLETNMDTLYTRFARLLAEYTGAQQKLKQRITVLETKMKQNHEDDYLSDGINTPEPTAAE
In a few lines:
(§1)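 Channels expressed in Xenopus oocytes 2–10 d after cRNA injection; inside-out patches, room temperature. […] Blocker applied at 0 mV with 20-ms steps to +20 mV every 5 s. Currents were cGMP-free subtracted. Hill fit, SEM, n = 5–7 patches.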

Assay [2] has as its target T3, CNGA1 (Bos taurus, UniProt Q00194).
T3 sequence (Q00194 1-690): T1 sequence (Q00194 1-690 R342D) with D342R
The procedure, abridged:
as §1

Assay [3] addresses T4, CNGA1 (Bos taurus, UniProt Q00194, R342Y).
T4 sequence (Q00194 1-690 R342Y): T1 sequence (Q00194 1-690 R342D) with D342Y

As a reminder, the IC50 is the concentration at which inhibition is half-maximal.

Structures are written as SMILES. Residue numbers refer to the chain shown, from its start.

`Cc1cc(N)c2ccccc2[n+]1CCCCCCCCCC[n+]1c(C)cc(N)c2ccccc21` [dequalinium]: the concentration for half-maximal inhibition (IC50) against CNGA1 [1] is 123 ± 0.2 nM; on CNGA2, 2400 ± 290 nM; against CNGA1 [2] it was 189 ± 4.19 nM; on CNGA1 [3], 91 ± 0.1 nM.
